Assay outcomes from PubChem.
Rows were chosen to be rich in hits. Some 1.9% of all compounds tested hit in one or more screens of this group.
M4 antag: CHRM4 antagonism in calcium assay; P08173; 360,000 tested, 0.73% active; inhibition, % at 3 µM; AID 624125; CHO-hM4 cells, ACh EC80, Fluo-8 calcium fluorescence;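 active means inhibition above its plate's cutoff, the mean inhibition of sample wells plus 3 SD, cut at about 27% in these data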;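 further: 0% = acetylcholine EC80 with DMSO and 100% = DMSO without agonist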
CHRM4 PAM: CHRM4 positive allosteric modulation | P08173 | CHO-K1 hM4/Gqi5, Fluo-8 calcium fluorescence, ACh EC20; 0% = ACh EC20, 100% = maximal ACh | activation, % at 3 µM | 360,000 tested, 0.4% active | AID 624126;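 active means activation above its plate's cutoff, the mean activation of sample wells plus 3 SD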
M5 PAM: CHRM5 positive allosteric modulation; P08912; CHO-K1 hM5, Fluo-8 calcium, ACh EC20 PAM; 0% = ACh EC20, 100% = ACh EC100; activation, % at 3 µM; 360,000 tested, 0.3% active; AID 624038;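 active means activation above the run cutoff, the mean activation of all test compounds plus 3 SD, cut at about 18% in these data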
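Probe or stimulus: acetylcholine, EC20 level; Assay system: human M5 receptor in CHO-K1 cells; Schedule: compound preincubation 140 s before EC20 acetylcholine addition; Technique: intracellular calcium via Fluo-8 fluorescence; Dosing: single-point, 3 µM nominal; Read-out basis: percent activation from peak-over-basal fluorescence ratio, scaled EC20-to-EC100 acetylcholine; Repeats: one well per compound, no replicates.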
M4 ag: agonists of human muscarinic M4 receptor (CHRM4); P08173; CHO-K1 hM4/Gqi5, Fluo-8 calcium fluorescence; vehicle 0%, full acetylcholine response 100%; activation, % at 3 µM; 360,000 tested, 0.14% active; AID 624127;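 active means activation above the run mean over all test wells plus 3 SD, cut at about 32% in these data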;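 further: peak over basal fluorescence ratio per well then scaled between controls; 0% = DMSO wells and 100% = acetylcholine at EC100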
M5 ag: CHRM5 agonism in calcium assay | P08912 | CHO-K1 hM5 cells, Fluo-8 calcium fluorescence; 0% DMSO wells, 100% maximal acetylcholine response | activation, % at 3 µM | 360,000 tested, 0.19% active;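 active means activation above the run's mean over test compounds plus 3 SD, cut at about 23% in these data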;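 further: signal is peak over basal fluorescence ratio across the kinetic read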
M5 antag: CHRM5 antagonism in calcium assay; P08912; inhibition, % at 3 µM; CHO-hM5 cells, Fluo-8 calcium fluorescence, ACh EC80; AID 624040; 360,000 tested, 0.59% active;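 active means inhibition above a per-plate cutoff, the mean of that plate's test compounds plus 3 SD, cut at about 27% in these data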;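 further: 0% = acetylcholine EC80 with DMSO and 100% = DMSO without agonist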
An asterisk follows results filed as active.

SMILES	M4 antag	CHRM4 PAM	M5 PAM	M4 ag	M5 ag	M5 antag
COc1ccc(C(CNC(=O)c2oc3c(Cl)cccc3c2C)N2CCCC2)cc1 (stereo unspecified)	-2	-1	-6	2	-9	8
CCCCCCN1Cc2ccccc2C1	2	-7	-2	0	-8	7
S=c1c2c(nc3nc[nH]n13)CCC2	3	-1	18*	1	9	-10
CN[C@H]1C[C@H]2c3cc(N4CCN(C)CC4)ccc3CCN2C(=O)[C@H]1[C@H](C)O	-8	8	5	0	-1	-4
Nc1cccc(-c2csc(-n3ncc(C(=O)O)c3C(F)(F)F)n2)c1	-7	17*	7	0	-1	-2
O=C(Nc1ccccc1O)c1ccc2c(c1)C(=O)N(c1ccccc1)C2=O	3	4	0	0	2	6
O=[N+]([O-])c1ccc(N2CCN(Cc3ccc(Br)o3)CC2)cc1	7	-8	-6	2	-1	3
CCN1C[C@@H]2[C@@H]3C(=O)N(Cc4ccccc4)C(=O)[C@@H]3[C@](C)(C1=O)N2C(=O)c1ccc(Br)cc1	0	2	14	1	0	-4
CN(C)C(C)(C)C#CCC(c1ccccc1)c1ccccc1	38*	-17	-20	3	-8	46*
Cc1cnc(C(=O)OCC(=O)N2c3ccccc3NC(=O)C2(C)C)cn1	1	-1	3	1	-1	2
CS(=O)(=O)N(CC(=O)Nc1ccccc1C(=O)NCCc1ccccc1)c1ccc2c(c1)OCCO2	41*	-14	-9	1	4	-3
COc1ccc(N2C(=O)CSC23C(=O)N2CCCc4cccc3c42)cc1 (stereo unspecified)	75*	-28	-18	1	-6	52*
Fc1ccc(NC(=S)NC2CC3CCCC(C2)N3Cc2cccs2)cc1 (stereo unspecified)	8	-6	-14	3	-6	32*
COc1ccc2c(c1)[nH]c1c(N3CCSCC3)ncnc12	14	-13	-10	24	6	6
CCOc1cccc(C2C(C(=O)c3cccs3)=C(O)C(=O)N2Cc2cccnc2)c1 (stereo unspecified)	-2	11	29*	1	7	18
CCOc1ccc(/C=C2/SC(=S)N(C(C(=O)O)c3ccccc3)C2=O)cc1OCC (stereo unspecified)	0	4	4	0	-2	-5
CCc1nc2c(OCC(=O)C(C)(C)C)cccn2c1N(C)C(=O)CC(C)C	3	-1	-7	1	0	2
COc1cccc(C2SCC(=O)N2c2ccc(C)cc2)c1OC (stereo unspecified)	65*	-39	-19	-1	-7	22
CCOc1ccc(OCCC(=O)OCC(=O)Nc2ccc(C)c(S(=O)(=O)N3CCCCC3)c2)cc1	7	-6	-23	24	5	27*
C=CCN(c1ccccc1)S(=O)(=O)c1cccc(C(=O)NC2CCN(Cc3ccccc3)CC2)c1	14	-12	-5	6	-6	8
Cc1ccc(Cn2ccc(=O)c(OCc3ccccc3)c2C)cc1	-5	2	22*	4	4	-2
O=C(Cn1nnc2ccccc21)NNC(=O)c1ccccc1	7	-3	-2	-1	2	1
O=C(NCc1cccnc1)C(=O)C1C(=O)Nc2ccccc21 (stereo unspecified)	-17	1	18*	2	4	-13
COc1ccc(-c2cn3cccnc3n2)cc1NS(=O)(=O)c1ccccc1	-8	7	-1	2	-1	-4
COc1cc(/C=C2\CCC(C)C3=C(c4cc(OC)c(OC)c(OC)c4)C(C#N)=C(N)OC32)cc(OC)c1OC (stereo unspecified)	-12	7	-9	4	11	16
